From paper PMC11318567 (Computational and Structural Biotechnology Journal, 2024)

How the values were obtained:
ATM = ATM (Homo sapiens, UniProt Q13315); assay: KinaseProfiler kinase activity assay; assay type: biochemical
Summary of the method: (§1)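 Radiometric activity assay with 10 µM test compound, added first from a 50× stock in 100 % DMSO, with no compound–kinase pre-incubation. Full activity came from 2 % DMSO wells without compound. The 0 % baseline came from a reference inhibitor: KU55933 for ATM, PI-103 for DNA-PK.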

Flt3 = Flt3 (Homo sapiens, UniProt P36888); assay: KinaseProfiler kinase activity assay; assay type: biochemical
B-Raf = B-Raf (Homo sapiens, UniProt P15056); assay: KinaseProfiler kinase activity assay; assay type: biochemical
Summary of the method: (§2)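 Radiometric kinase assay of test compound at 10 µM, added first from a 50× DMSO stock with no pre-incubation. Kinase was diluted in 45 mM TRIS, 0.4 mM EGTA, 18 mM DTT, 0.02 % Triton X-100, 1 mM sodium orthovanadate, 1 mM β-glycerophosphate, 2 % glycerol. Solvent wells (2 % DMSO) gave 100 % activity. Staurosporine blank wells defined 0 % activity.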

human topo IIβ = human topo IIβ (Homo sapiens, UniProt Q02880); assay: Human topo IIβ-mediated decatenation assay; assay type: biochemical
MEKK3 = MEKK3 (Homo sapiens, UniProt Q99759); assay: KinaseProfiler kinase activity assay; assay type: biochemical
Sequence of MEKK3 (Q99759 whole entry): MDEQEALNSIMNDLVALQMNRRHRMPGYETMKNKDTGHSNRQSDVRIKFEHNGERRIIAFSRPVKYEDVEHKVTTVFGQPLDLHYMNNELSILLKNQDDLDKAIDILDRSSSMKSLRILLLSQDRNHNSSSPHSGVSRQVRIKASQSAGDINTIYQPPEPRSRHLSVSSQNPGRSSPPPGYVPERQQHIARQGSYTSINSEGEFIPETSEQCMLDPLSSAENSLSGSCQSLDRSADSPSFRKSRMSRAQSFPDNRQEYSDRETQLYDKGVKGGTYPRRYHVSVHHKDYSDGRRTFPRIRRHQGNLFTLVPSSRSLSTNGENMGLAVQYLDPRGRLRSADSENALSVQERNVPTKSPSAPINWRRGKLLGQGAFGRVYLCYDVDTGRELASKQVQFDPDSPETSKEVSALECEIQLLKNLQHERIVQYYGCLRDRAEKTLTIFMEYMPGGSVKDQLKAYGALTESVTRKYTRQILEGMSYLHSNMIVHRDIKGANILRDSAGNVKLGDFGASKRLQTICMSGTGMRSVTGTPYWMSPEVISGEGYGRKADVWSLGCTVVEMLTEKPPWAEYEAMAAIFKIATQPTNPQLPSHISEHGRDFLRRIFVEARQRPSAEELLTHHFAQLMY
Summary of the method: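 Kinase was prepared in 50 mM HEPES, 1 mM EDTA, 10 mM DTT, 0.01 % Brij-35. Activity was measured radiometrically with 10 µM test compound added first from a 50× DMSO stock, without pre-incubation. Activity is expressed relative to 2 % DMSO control wells (100 %) and staurosporine blank wells (0 %).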

[1] = target: ATPase domain of topo IIα (Homo sapiens, UniProt P11388); assay: 1H STD NMR experiments; assay type: binding; details: protein:ligand ratio 1:100
Sequence of ATPase domain of topo IIα (P11388 1-453 limits assumed): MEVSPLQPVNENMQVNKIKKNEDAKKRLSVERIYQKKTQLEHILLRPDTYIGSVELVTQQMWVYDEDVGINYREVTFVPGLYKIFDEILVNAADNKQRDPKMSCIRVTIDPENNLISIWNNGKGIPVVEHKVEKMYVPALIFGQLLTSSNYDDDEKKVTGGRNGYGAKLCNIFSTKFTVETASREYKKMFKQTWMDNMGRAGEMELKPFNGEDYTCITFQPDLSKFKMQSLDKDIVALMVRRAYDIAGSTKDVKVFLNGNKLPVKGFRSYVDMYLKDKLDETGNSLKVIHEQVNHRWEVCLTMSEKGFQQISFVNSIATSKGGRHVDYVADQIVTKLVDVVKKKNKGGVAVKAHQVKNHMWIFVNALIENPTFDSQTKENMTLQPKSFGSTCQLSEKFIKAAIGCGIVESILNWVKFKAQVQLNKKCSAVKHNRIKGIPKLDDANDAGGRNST
Summary of the method: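 Runs were at 600 MHz, 25 °C, with a 100 ms T₁ρ filter. On-resonance saturation was at −0.727 ppm and off-resonance at 30 ppm. Saturation was 0.5 or 1 s depending on compound, with relaxation delay 4 or 1.5 s. Epitope maps come from STD amplification factors.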

Ret = Ret (Homo sapiens, UniProt P07949); assay: KinaseProfiler kinase activity assay; assay type: biochemical
Summary of the method: (§3)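 Radiometric kinase activity assay. Test compound was made as a 50× stock in 100 % DMSO and added first to 10 µM, with no pre-incubation before reaction start. Kinase was prepared in 20 mM MOPS, 1 mM EDTA, 0.01 % Brij-35, 5 % glycerol, 0.1 % β-mercaptoethanol, 1 mg/mL BSA. Full-activity wells had 2 % DMSO without compound. Blank wells with staurosporine set 0 % activity.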

PKA = PKA (Homo sapiens, UniProt P17612); assay: KinaseProfiler kinase activity assay; assay type: biochemical
Summary of the method: as §3

[2] = system: NCI-60 human cancer cell lines; assay: NCI-60 screening, whole panel; assay type: cell-based; details: 10 µM
FGFR1 = FGFR1 (Homo sapiens, UniProt P11362); assay: KinaseProfiler kinase activity assay; assay type: biochemical
Summary of the method: as §3

wheatgerm topo I = assay: Wheatgerm topo I unwinding assay; assay type: biochemical, wheat germ; details: 7.8, 15.6, 31.25, 125 μM
Summary of the method: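 Wheat germ topo I plasmid unwinding run in duplicate at 7.8, 15.6, 31.25 and 125 µM test compound, with the intercalator m-AMSA as positive control.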

DNA-PK = DNA-PK (Homo sapiens, UniProt P78527); assay: KinaseProfiler kinase activity assay; assay type: biochemical
Summary of the method: as §1

human topo IIα [3] = target: T1, human topo IIα (Homo sapiens, UniProt P11388); assay: Human topoisomerase IIα-mediated cleavage assay; assay type: biochemical; details: 7.8-125 μM
T1 sequence (P11388 whole entry): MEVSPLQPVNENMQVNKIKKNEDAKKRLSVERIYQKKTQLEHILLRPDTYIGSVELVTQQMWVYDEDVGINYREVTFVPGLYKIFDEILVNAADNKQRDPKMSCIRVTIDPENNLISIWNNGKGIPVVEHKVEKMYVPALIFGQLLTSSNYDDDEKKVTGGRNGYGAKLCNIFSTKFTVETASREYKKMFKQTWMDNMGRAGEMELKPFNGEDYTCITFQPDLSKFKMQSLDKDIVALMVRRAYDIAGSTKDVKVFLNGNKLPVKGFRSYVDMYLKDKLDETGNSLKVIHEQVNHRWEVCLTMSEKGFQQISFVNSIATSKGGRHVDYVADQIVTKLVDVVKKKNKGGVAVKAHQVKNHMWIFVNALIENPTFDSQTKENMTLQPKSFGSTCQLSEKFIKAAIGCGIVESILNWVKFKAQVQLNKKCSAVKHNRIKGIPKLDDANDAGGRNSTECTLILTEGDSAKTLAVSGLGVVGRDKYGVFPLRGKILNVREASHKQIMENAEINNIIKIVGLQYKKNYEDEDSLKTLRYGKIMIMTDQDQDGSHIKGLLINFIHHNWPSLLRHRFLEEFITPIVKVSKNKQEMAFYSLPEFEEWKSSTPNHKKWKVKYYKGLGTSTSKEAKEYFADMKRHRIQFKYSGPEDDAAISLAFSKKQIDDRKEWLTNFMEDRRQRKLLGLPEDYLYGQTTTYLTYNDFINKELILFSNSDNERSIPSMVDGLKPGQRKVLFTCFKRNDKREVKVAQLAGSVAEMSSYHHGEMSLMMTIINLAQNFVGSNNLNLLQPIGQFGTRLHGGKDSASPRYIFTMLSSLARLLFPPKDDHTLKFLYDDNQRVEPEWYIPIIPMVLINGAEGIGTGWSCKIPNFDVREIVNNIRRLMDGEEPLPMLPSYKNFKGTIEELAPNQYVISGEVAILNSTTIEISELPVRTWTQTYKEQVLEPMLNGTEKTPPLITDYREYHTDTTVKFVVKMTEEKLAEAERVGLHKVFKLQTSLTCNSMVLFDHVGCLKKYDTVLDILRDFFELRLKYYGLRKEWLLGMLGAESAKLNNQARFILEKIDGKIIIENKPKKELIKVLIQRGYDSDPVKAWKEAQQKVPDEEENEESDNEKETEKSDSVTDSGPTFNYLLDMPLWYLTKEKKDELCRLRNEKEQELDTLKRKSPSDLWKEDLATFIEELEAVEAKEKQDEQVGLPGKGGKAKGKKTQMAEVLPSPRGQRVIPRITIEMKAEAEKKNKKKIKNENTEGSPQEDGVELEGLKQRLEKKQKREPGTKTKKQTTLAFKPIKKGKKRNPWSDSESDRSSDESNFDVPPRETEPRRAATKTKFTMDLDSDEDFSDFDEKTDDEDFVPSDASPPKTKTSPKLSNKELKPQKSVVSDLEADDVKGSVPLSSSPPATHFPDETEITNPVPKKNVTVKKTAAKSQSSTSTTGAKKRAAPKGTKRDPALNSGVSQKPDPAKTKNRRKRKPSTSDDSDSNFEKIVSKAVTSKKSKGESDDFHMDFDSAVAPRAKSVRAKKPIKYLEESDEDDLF

cKit = cKit (Homo sapiens, UniProt P10721); assay: KinaseProfiler kinase activity assay; assay type: biochemical
Summary of the method: as §3

[4] = system: panel of 20 human protein kinases; assay: KinaseProfiler, whole panel; assay type: biochemical; details: 10 µM
EGFR = EGFR (Homo sapiens, UniProt P00533); assay: KinaseProfiler kinase activity assay; assay type: biochemical
Summary of the method: as §3

PKBα = PKBα (Homo sapiens, UniProt P31749); assay: KinaseProfiler kinase activity assay; assay type: biochemical
Summary of the method: as §3

human topo IIα [5] = target: T1, human topo IIα; assay: Human topo IIα competitive cleavage assay; assay type: biochemical; details: in the presence of 50 μM etoposide
Fms = Fms (Homo sapiens, UniProt P07333); assay: KinaseProfiler kinase activity assay; assay type: biochemical
IGF-1R = IGF-1R (Homo sapiens, UniProt P08069); assay: KinaseProfiler kinase activity assay; assay type: biochemical
Flt1 = Flt1 (Homo sapiens, UniProt P17948); assay: KinaseProfiler kinase activity assay; assay type: biochemical
JAK2 = JAK2 (Homo sapiens, UniProt O60674); assay: KinaseProfiler kinase activity assay; assay type: biochemical
CDK1/cyclinB = CDK1/cyclinB (Homo sapiens, UniProt P06493); assay: KinaseProfiler kinase activity assay; assay type: biochemical
Sequence of CDK1/cyclinB (P14635 whole entry): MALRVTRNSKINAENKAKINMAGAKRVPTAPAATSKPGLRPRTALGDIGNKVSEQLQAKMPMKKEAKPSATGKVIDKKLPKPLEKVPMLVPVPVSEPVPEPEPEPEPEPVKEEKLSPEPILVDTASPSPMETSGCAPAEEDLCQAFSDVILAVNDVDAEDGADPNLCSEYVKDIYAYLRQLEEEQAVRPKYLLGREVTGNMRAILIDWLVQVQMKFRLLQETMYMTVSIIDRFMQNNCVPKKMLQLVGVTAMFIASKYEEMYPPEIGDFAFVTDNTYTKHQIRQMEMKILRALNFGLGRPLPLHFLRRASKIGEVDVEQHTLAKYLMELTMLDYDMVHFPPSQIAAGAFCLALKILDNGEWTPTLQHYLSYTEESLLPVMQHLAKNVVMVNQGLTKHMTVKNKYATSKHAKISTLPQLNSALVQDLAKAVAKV
Sequence of CDK1/cyclinB (P06493 whole entry): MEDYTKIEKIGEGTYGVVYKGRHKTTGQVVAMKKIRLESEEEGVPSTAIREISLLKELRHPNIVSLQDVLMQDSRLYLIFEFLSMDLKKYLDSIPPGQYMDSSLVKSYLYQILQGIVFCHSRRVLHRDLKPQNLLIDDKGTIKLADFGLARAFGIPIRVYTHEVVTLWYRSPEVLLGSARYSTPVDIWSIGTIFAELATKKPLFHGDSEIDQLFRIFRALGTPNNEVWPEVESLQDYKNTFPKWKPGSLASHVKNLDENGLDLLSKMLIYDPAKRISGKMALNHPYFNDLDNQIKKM
Summary of the method: as §3

human topo II = human topo II (Homo sapiens, UniProt P11388); assay: Competitive ATPase assay; assay type: biochemical; details: IC50 versus ATP concentration
Summary of the method: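 NADH-coupled ATPase (pyruvate kinase/lactate dehydrogenase, phosphoenolpyruvate) with human topo II at 14 nM final and linear pBR322. Buffer was 20 mM Tris-HCl, 5 mM Mg acetate, 125 mM K acetate, 2 mM DTT, pH 7.9. Compound in DMSO went in before enzyme, then a 10–15 min OD340 pre-run. ATP was added at varying concentrations and OD340 followed for up to 30 min at 37 °C, in duplicate. Hydrolysis rates vs ATP gave IC50 at each ATP level.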

FGFR3 = FGFR3 (Homo sapiens, UniProt P22607); assay: KinaseProfiler kinase activity assay; assay type: biochemical
Summary of the method: as §3

PDGFRα = PDGFRα (Homo sapiens, UniProt P16234); assay: KinaseProfiler kinase activity assay; assay type: biochemical
Sequence of PDGFRα (P16234 24-1089): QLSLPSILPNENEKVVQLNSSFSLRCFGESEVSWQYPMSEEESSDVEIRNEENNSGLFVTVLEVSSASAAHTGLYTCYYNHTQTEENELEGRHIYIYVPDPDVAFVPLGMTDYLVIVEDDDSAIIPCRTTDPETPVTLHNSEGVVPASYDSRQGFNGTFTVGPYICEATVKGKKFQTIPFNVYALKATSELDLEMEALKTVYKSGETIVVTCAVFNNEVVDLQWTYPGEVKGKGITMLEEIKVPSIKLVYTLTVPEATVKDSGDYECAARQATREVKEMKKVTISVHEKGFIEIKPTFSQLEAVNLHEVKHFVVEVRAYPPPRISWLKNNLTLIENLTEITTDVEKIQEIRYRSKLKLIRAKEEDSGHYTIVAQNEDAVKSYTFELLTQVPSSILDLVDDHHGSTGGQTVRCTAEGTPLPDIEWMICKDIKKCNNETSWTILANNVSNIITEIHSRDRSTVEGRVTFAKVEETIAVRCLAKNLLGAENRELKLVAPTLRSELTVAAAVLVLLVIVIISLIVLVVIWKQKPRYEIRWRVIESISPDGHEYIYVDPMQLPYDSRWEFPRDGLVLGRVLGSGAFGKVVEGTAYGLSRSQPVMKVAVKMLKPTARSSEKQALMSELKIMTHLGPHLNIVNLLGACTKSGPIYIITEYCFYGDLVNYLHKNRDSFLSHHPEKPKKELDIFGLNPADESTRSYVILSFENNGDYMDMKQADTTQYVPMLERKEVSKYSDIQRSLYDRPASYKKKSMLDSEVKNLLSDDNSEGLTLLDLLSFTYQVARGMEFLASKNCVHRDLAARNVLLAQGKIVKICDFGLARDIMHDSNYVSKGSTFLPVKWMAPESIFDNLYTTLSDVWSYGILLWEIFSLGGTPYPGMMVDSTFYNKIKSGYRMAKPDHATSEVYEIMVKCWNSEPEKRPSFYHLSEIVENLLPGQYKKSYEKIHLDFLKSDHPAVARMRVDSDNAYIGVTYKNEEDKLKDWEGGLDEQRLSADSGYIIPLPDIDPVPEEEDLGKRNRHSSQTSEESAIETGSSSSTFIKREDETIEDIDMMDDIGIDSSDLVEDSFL
Summary of the method: as §3

c-RAF = c-RAF (Homo sapiens, UniProt P04049); assay: KinaseProfiler kinase activity assay; assay type: biochemical
Sequence of c-RAF (P04049 whole entry): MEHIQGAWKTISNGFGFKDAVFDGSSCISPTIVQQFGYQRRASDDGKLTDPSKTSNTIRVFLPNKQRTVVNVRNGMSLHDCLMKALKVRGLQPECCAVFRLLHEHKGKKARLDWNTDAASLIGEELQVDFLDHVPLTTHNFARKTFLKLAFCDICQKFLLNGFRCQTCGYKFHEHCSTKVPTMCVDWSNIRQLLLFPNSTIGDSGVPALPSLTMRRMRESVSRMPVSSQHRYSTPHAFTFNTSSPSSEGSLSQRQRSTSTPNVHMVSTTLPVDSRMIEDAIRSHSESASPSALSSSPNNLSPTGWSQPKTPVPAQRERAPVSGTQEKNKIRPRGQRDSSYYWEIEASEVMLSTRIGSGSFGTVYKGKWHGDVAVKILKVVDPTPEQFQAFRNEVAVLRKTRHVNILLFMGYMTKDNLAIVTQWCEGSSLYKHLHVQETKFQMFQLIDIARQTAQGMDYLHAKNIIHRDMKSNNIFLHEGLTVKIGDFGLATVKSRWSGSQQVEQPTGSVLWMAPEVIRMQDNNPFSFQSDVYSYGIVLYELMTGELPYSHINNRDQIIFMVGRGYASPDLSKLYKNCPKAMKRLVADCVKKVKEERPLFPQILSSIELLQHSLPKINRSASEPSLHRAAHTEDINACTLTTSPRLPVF
Summary of the method: as §2

[6] = Solubility as observed during preparation for assays; assay type: physicochemical
Src(1-530) = Src(1-530) (Homo sapiens, UniProt P12931); assay: KinaseProfiler kinase activity assay; assay type: biochemical
Summary of the method: as §3

Molecule `O=c1nc(SCc2cc(F)cc(C(F)(F)F)c2)nc(SCc2ccc3sccc3c2)[nH]1` [Compound 24, 6-((Benzo[b]thiophen-5-ylmethyl)thio)−4-((3-fluoro-5-(trifluoromethyl)benzyl)thio)−1,3,5-triazin-2(1H)-one] has an activity at 10 µM (ATM) of 86%, an activity at 10 µM (Flt3) of 93% and an activity at 10 µM (B-Raf) of 93%. For the same molecule, the IC50 (human topo IIβ) was 9.9 ± 0.4 µM, the activity at 10 µM (MEKK3) was 87% and the “interaction with the ATPase domain of topo IIα by STD NMR (in words)” value [1] was “confirmed the interaction”. The activity at 10 µM (Ret) was 91%, the activity at 10 µM (PKA) was 86% and the “cytotoxic activity in NCI-60 (in words)” value [2] was “marginal cytotoxicity in several leukemia cell lines”. For the same molecule, the activity at 10 µM (FGFR1) was 90%, the “unwinding / intercalation (in words)” value (wheatgerm topo I) was “inhibitors rather than intercalators” and the activity at 10 µM (DNA-PK) was 83%. The “linear plasmid in the cleavage assay (in words)” value (human topo IIα [3]) was “a low level of linear plasmid was detected at 15.6 μM and above”, the activity at 10 µM (cKit) was 99% and the “inhibition of the panel of 20 human protein kinases (in words)” value [4] was “no significant inhibitory effect was observed”. For the same molecule, the activity at 10 µM (EGFR) was 100%, the activity at 10 µM (PKBα) was 105% and the “linear product in the competitive cleavage assay (in words)” value (human topo IIα [5]) was “appeared to reduce the linear product of the etoposide-topoIIα cleavage complex at lower concentrations”. It also gave an activity at 10 µM (Fms) of 77%, an activity at 10 µM (IGF-1R) of 92% and an activity at 10 µM (Flt1) of 93%. The activity at 10 µM (JAK2) was 107%, the activity at 10 µM (CDK1/cyclinB) was 124% and the “mode of inhibition with respect to ATP (in words)” value (human topo II) was “no noticeable decrease in IC50 values”. It also gave an activity at 10 µM (FGFR3) of 92%, an activity at 10 µM (PDGFRα) of 106% and an activity at 10 µM (c-RAF) of 110%. For the same molecule, the “solubility (in words)” value [6] was “more soluble compared to the benzyl-substituted analogues” and the activity at 10 µM (Src(1-530)) was 127%.
